Measurements collected from several papers.
Target: Wee1-like protein kinase (WEE1, Homo sapiens, UniProt P30291)

The remaining activity of `COc1cc(Cl)c(C(=O)N[C@@H](CN[C@H]2CC[C@@H](N)CC2)Cc2ccc(C#N)cc2)cc1-c1ccc(CN[C@H](C)c2ccc(C)cc2)o1` is reported as 102% (enzyme activity, inhibitor; 1 µM).
`O=C(O)[C@H]1[C@H](Cn2nnc3ccccc3c2=O)CC[C@@H]1C(=O)c1ccc(OCCC2CCOCC2)cc1` has a remaining binding of 100% (cell-free assay, competition with immobilised ligand; 1 µM).
`Cc1ccc(NC(=O)c2ccc(CN3CCN(C)CC3)cc2)cc1Nc1nc(-c2cccnc2)cs1` gave a remaining signal of 97% (cell-free assay; 0.5 µM).
For `CC(=O)N1CCC(c2ccc(C(=O)NC3=NCCN3)cc2C(F)(F)F)CC1`, the remaining binding was 100% (cell-free assay, competition with immobilised ligand; 1 µM).
`Cc1ccc(NC(=O)c2ccc(C)c(C(F)(F)F)c2)cc1C#Cc1nn(C2CCC(O)CC2)c2ncnc(N)c12` (stereo not shown) has a remaining signal of 95% (cell-free assay; 10 µM).
With `Nc1nc(Nc2ccc(S(N)(=O)=O)cc2)nn1C(=O)c1c(F)cccc1F` the remaining signal was 83.6% (cell-free assay; 0.5 µM).
For `N#Cc1ccc(Nc2ccc3[nH]c(=O)[nH]c3c2)c(Cl)c1`, the remaining binding was 87% (cell-free assay, competition with immobilised ligand; 1 µM).
With `Cc1ccc(C(=O)Nc2ccc(CN3CCN(C)CC3)c(C(F)(F)F)c2)cc1C#Cc1cnc2cccnn12` the remaining activity was 100% (enzyme activity, inhibitor; 23.5 nM).
The remaining binding of `CN(c1nccc(-c2cnn3ncccc23)n1)C1CC1` is reported as 100% (binding; 1 µM).
For `Cc1cc(NC(=O)c2cccc3cc(-c4cccc5[nH]nc(N)c45)ccc23)ccc1F`, the activity vs control was 97% (enzyme activity, inhibitor; 0.1 µM).
The remaining signal of `Nc1ncnc2occ(-c3ccc(NC(=O)Nc4cc(C(F)(F)F)ccc4F)cc3)c12` is reported as 17% (cell-free assay, inhibitor; 20 µM).
For `N#CCCc1ccc2c(c1)-c1[nH]c3ccc([N+](=O)[O-])cc3c1CC(=O)N2`, the remaining signal was 100% (cell-free assay; 0.5 µM).
`CC(C)(C)c1nc2c(s1)c1nc(N)ncc1c1ccc(NS(=O)(=O)c3c(F)cccc3F)c(F)c12` gave a remaining activity of 87% (enzyme activity, inhibitor, radiometric; 1 µM).
`CC1=C(C#N)[C@@H](c2ccc3[nH]nc(C)c3c2)C(C#N)=C(c2ccc(Cl)cc2)N1` gave a remaining binding of 100% (cell-free assay, competition with immobilised ligand; 1 µM).
With `O=C1NC(=O)c2cc(Nc3ccc(F)cc3)c(Nc3ccc(F)cc3)cc21` the remaining signal was 99.6% (cell-free assay; 0.5 µM).
The remaining activity of `O=C(Nc1cnn(-c2csc(C(=O)NC3COC3)c2)c1)Nc1c(F)cccc1Cl` is reported as 85.2% (enzyme activity, inhibitor; 5 µM).
